Assay results from article PMC4038343 (Biochemistry, 2014).
Entries after “also recorded” stand apart in the source; their conditions may differ. Square brackets hold non-standard residues; d marks the D form. Ends that are not written are not given here.

B1: ALT(MG-H1)EYTG, synthetic MG-H1-containing peptide (peptide)
peptide: ALT[MG‑H1]EYTG
B2: V domain of the receptor for advanced glycation end products (RAGE) (domain or fragment)
chain: QNITARIGEPLVLKCKGAPKKPPQRLEWKLNTGRTEAWKVLSPQGGGPWDSVARVLPNGSLFLPAVGIQDEGIFRCQAMNRNGKETKSNYRVRVYQIPGKPE

Legend:
[1] = biological target: T1, V domain of RAGE (Homo sapiens, UniProt Q15109); test: NMR solution structure of MG-H1–V domain complex; assay type: binding
Method in brief: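 Samples of 500 μM [U-13C,15N] V domain, free and with 1 mM unlabeled hydroimidazolone ligand, in pH 6.5 phosphate, 100 mM NaCl, 0.02% NaN3, 90% H2O/10% D2O. 3D 15N- and 13C-edited and 15N-edited/13C-filtered NOESY-HSQC. CYANA calculation: 986 intramolecular and five intermolecular distance restraints (intermolecular upper limits 6 Å), 150 TALOS torsion pairs, 38 H-bond restraints, one disulfide. 20 best structures kept.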

[2] = biological target: T1, V domain of RAGE; test: ELISA-based competition with MGO-BSA for the V domain; assay type: binding; conditions: 1 μM V domain
[3] = test system: JNK phosphorylation (p-JNK) in A549 cells, effector of RAGE signaling; test: JNK phosphorylation in A549 cells, Western blot; assay type: cell-based, human; conditions: 200 nM (12 μg/mL) MGO-BSA, 7 min, vs unmodified BSA
[4] = biological target: T1, V domain of RAGE; test: Binding of arginine to the V domain; conditions: method not stated
[5] = test system: RAGE; conditions: cited from earlier work
[6] = biological target: T1, V domain of RAGE; test: Fluorescence titration, native tryptophan fluorescence of wild-type V domain; assay type: binding; conditions: pH 6.5, 25 °C
Method in brief: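 Wild-type RAGE V domain: expressed in E. coli BL21(DE3) Codon+, purified on Ni-NTA, His tag removed by thrombin. 100 nM protein in 10 mM phosphate pH 6.5 with 100 mM NaCl, at 25 °C in a stirred cuvette. Test compound titrated from 5 nM to 10 μM in 11 steps. Tryptophan emission excited at 295 nm, reference titrations subtracted, dilution-corrected. Kd from single-site binding isotherm fit.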

[7] = biological target: B2; test: other fluorescence titration
[8] = biological target: methylglyoxal-modified bovine serum albumin (bovine, UniProt P02769 25-607, methylglyoxal-modified, contains hydroimidazolones; sites and number not stated); test: ELISA
methylglyoxal-modified bovine serum albumin, sequence (P02769 25-607): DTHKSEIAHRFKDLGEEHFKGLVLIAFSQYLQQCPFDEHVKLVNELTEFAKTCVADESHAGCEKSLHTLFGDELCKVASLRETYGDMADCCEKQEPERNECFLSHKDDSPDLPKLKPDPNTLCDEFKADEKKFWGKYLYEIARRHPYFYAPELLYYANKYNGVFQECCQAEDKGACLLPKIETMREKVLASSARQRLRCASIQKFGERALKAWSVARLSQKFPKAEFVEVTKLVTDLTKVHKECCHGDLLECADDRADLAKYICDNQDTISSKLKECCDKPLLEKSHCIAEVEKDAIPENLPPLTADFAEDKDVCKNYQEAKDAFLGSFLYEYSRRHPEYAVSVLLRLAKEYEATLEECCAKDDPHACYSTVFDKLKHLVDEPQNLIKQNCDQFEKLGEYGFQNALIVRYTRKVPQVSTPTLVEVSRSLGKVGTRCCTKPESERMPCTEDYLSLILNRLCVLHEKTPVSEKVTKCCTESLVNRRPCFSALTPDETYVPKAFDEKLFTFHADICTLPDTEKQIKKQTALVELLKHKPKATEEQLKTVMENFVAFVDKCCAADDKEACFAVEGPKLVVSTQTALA

CC1N=C(NCCCC(N)C(=O)O)NC1=O [(R)-epimer of MG-H1]
stereospecific fit into the MG-H1–V domain binding site ([1]; NMR solution structure, ligand racemic mixture of (R)- and (S)-epimers): Only the (R)-epimer of MG-H1 can be fit into the MG-H1–V domain binding site

CC1N=C(N)N(CCCC(N)C(=O)O)C1=O (stereo not drawn) [MG-H3, 5-(2-amino-4-hydro-4-methyl-5-imidazolon-1-yl)norvaline]
blocking of MGO-BSA binding to the V domain [2]: can successfully block binding of MGO-BSA to the V domain

MGO-BSA: methylglyoxal-modified bovine serum albumin, prepared according to the method of Ahmed et al.
JNK phosphorylation [3]: increase in the level of phosphorylation of JNK; also recorded: increases JNK phosphorylation (p-JNK) relative to that with BSA alone

N=C(N)NCCC[C@H](N)C(=O)O [arginine]
binding to the V domain [4]: did not detect any binding

CC(NCCCC[C@H](N)C(=O)O)C(=O)O (stereo partly drawn) [CEL, N^ε-carboxyethyl-lysine]
binding to RAGE of free AGE adducts of lysine [5]: do not bind to RAGE

N[C@@H](CCCCNCC(=O)O)C(=O)O [CML, N^ε-carboxymethyl-lysine]
binding to RAGE of free AGE adducts of lysine [5]: do not bind to RAGE

N[C@@H](CCCNC1=NC(=O)CN1)C(=O)O [G-H1, N^δ-(5-hydro-4-imidazolon-2-yl)ornithine]
affinity for the V domain (in words) [6]: comparable to that of the MG-Hs

CC1C(=O)N=C(N)N1CCCC(N)C(=O)O (stereo not drawn) [MG-H2, 5-(2-amino-5-hydro-5-methyl-4-imidazolon-1-yl)norvaline]
blocking of MGO-BSA binding to the V domain [2]: can successfully block binding of MGO-BSA to the V domain

CC1NC(NCCC[C@H](N)C(=O)O)=NC1=O (stereo partly drawn) [MG-H1, N^δ-(5-hydro-5-methyl-4-imidazolon-2-yl)ornithine]
blocking of MGO-BSA binding to the V domain [2]: can successfully block binding of MGO-BSA to the V domain | size of MG-H1 binding site ([1]; NMR solution structure of MG-H1–V domain complex): 80 Å^2

B1
Kd [7]: 44 ± 6 nM

B2
binding result [8]: binds
